Source: ChEMBL document CHEMBL1124382, “Synthesis and radioprotective activity of dipeptide cysteamine and cystamine derivatives” (J Med Chem, 1989)
Where “and” joins values, the source holds several entries; their conditions need not be identical. Equal entries are not always repeated.

Assays:
[1] = The compound was tested for toxicity in mice, expressed as LD50; type: organism-based; conditions: in vivo
In short: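 Three-month-old inbred albino CXVII mice (about 25 g) received compounds dissolved in distilled water by intraperitoneal injection. A preliminary study set the dose range. Five groups of 10 mice then each received a different dose within that range. LD50 was derived by probit analysis.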

Mus musculus [2] = experiment: The compound was tested for radioprotective activity (DRF) in mice 15 min before whole body irradiation with value in braces indicating the administered dose in mg/Kg
Mus musculus [3] = experiment: The compound was tested for radioprotective activity (DRF) in mice 2 hours before whole body irradiation with value in braces indicating the administered dose in mg/Kg

SMILES	LD50 [1]	DRF (Mus musculus [2])	DRF (Mus musculus [3])
CC(=O)SCCNC(=O)CNC(=O)[C@@H](C)N	1500 mg/kg	1.55 and 1	1
C[C@H](N)C(=O)NCC(=O)NCCSSCCNC(=O)CNC(=O)[C@@H](C)N	1500 mg/kg	1.35 and 1	–
NCC(=O)NCC(=O)NCCSSCCNC(=O)CNC(=O)CN	2000 mg/kg	1.1 and 1	1
CC(=O)SCCNC(=O)CNC(=O)CN	2400 mg/kg	1.55	–
CC(=O)SCCNC(=O)CN	1500 mg/kg	1.4 and 1	1
C[C@H](NC(=O)CN)C(=O)NCCSSCCNC(=O)[C@@H](C)NC(=O)CN	800 mg/kg	1.1	–
CC(=O)SCCNC(=O)[C@H](C)NC(=O)CN	1500 mg/kg	1.25	1
